Active and inactive are the calls of the source. No cut-off for these calls is given here.
Assays:
SW948 = assay: Antiproliferative activity against human SW948 cells assessed as inhibition of cell proliferation incubated for 3 days by CellTiter-Glo Luminescent Cell Viability Assay; assay type: functional, cell-based; details: SW948, 72 h
In short: (§1)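 Cells of each line were plated in 384-well plates on day 1 and exposed to compound from day 2 for 3 days. On day 5 all medium was aspirated. Viable cell number was read by CellTiter-Glo luminescence, which quantifies cellular ATP.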

Caco-2 = assay: Antiproliferative activity against human Caco-2 cells assessed as inhibition of cell proliferation incubated for 3 days by CellTiter-Glo Luminescent Cell Viability Assay; assay type: functional, cell-based; details: Caco-2, 72 h
In short: (§2)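 Cancer cell lines seeded in 384-well plates on day 1; compound added on day 2 and left for 3 days. On day 5 all medium was aspirated, and viable cells were quantified by CellTiter-Glo luminescence, which measures cellular ATP. Dose-dependent effects on proliferation were determined.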

SW1990 = assay: Antiproliferative activity against human SW1990 cells assessed as inhibition of cell proliferation incubated for 3 days by CellTiter-Glo Luminescent Cell Viability Assay; assay type: functional, cell-based; details: SW1990, 72 h; in short: as §1
Hs-578T = assay: Antiproliferative activity against human Hs-578T cells assessed as inhibition of cell proliferation incubated for 3 days by CellTiter-Glo Luminescent Cell Viability Assay; assay type: functional, cell-based; details: 72 h; in short: as §2
HCC1806 = assay: Antiproliferative activity against human HCC1806 cells assessed as inhibition of cell proliferation incubated for 3 days by CellTiter-Glo Luminescent Cell Viability Assay; assay type: functional, cell-based; details: HCC1806, 72 h; in short: as §2
BT-474 = assay: Antiproliferative activity against human BT-474 cells assessed as inhibition of cell proliferation incubated for 3 days by CellTiter-Glo Luminescent Cell Viability Assay; assay type: functional, cell-based; details: BT-474, 72 h; in short: as §2
[1] = molecular target: Serine/threonine-protein kinase N1 (Homo sapiens) (UniProt Q16512); assay: Inhibition of human PRK1 in presence of ATP relative to control; details: concentration not given here
[2] = molecular target: Ribosomal protein S6 kinase alpha-1 (Homo sapiens, UniProt Q15418); assay: Inhibition of human RSK1 assessed as inhibition constant in presence of ATP
[3] = molecular target: Protein kinase C gamma type (Homo sapiens, UniProt P05129); assay: Inhibition of human PKCgamma assessed as inhibition constant in presence of ATP
[4] = molecular target: Serine/threonine-protein kinase Chk2 (Homo sapiens, UniProt O96017); assay: Inhibition of human CHK2 in presence of ATP
[5] = molecular target: T1, Receptor-type tyrosine-protein kinase FLT3 (Homo sapiens, UniProt P36888); assay: Inhibition of human FLT3 in presence of ATP
T1 sequence (P36888 whole entry): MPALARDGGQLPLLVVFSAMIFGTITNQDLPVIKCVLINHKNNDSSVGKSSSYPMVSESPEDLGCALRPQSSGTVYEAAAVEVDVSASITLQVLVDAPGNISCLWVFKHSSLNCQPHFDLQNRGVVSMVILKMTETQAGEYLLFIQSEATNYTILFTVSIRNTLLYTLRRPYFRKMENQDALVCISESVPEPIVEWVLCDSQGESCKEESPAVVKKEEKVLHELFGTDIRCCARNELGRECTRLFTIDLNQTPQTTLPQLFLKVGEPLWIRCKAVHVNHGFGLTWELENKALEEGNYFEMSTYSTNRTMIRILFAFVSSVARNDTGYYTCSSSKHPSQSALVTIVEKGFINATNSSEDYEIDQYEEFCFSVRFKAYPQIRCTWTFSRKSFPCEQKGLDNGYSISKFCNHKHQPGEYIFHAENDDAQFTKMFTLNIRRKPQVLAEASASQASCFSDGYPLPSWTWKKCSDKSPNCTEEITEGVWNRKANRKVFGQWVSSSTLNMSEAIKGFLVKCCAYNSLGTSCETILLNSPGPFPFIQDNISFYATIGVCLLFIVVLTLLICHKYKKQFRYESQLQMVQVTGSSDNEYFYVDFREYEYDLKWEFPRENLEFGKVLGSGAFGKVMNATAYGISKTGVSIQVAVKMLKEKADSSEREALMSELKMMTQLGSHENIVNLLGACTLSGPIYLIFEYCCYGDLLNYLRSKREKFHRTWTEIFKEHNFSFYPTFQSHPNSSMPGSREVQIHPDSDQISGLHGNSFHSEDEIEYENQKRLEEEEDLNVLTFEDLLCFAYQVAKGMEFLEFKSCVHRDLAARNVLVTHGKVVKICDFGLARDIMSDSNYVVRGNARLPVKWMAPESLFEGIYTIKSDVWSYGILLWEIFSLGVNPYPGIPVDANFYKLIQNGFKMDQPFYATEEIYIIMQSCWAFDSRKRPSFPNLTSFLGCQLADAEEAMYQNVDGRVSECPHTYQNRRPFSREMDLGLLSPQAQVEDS

[6] = molecular target: T2, Protein kinase C beta type (Homo sapiens, UniProt P05771); assay: Inhibition of human PKCbeta-II in presence of ATP
[7] = molecular target: Proto-oncogene tyrosine-protein kinase Src (Homo sapiens, UniProt P12931); assay: Inhibition of human SRC in presence of ATP
[8] = molecular target: T2, Protein kinase C beta type; assay: Inhibition of human PKCbeta-II in presence of ATP by cellular assay
HCT-116 [9] = assay: Induction of apoptosis in human HCT-116 cells at 100 nM measured after 48 hrs by fluorescence activated cell sorter analysis; assay type: functional, cell-based
[10] = Inhibition of NF-kappaB signaling in HEK293T cells preincubated with compound for 0.5 hrs followed by TNFalpha stimulation and measured after 7 hrs by Steady-Glo luciferase assay; assay type: cell-based; details: Homo sapiens, HEK-293T
HCT-116 [11] = assay: Downregulation of camptothecin-induced p53 level in human HCT-116 cells at 1 uM preincubated with compound for 15 mins followed by camptothecin stimulation and measured after 20 hrs by Western blot analysis; assay type: functional, cell-based; details: time 20.25 hrs
M24met = assay: Antitumor activity against human M24met cells xenografted in nude mouse assessed as tumor growth inhibition at 7.5 mg/kg, po administered once daily for 9 to 18 days relative to control; assay type: functional; details: time 9-18 day, read-out: TGI
[12] = Drug concentration in nude mouse plasma xenografted with human HCT-116 cells at 3.3 mg/kg administered via pump for 9 days by LC-MS/MS analysis; assay type: ADME, organism-based; details: time 9 day
HCT-116 [13] = assay: Antitumor activity against human HCT-116 cells xenografted in nude mouse assessed as inhibition of [3H]FLT uptake at 25 mg/kg, po administered once a day for 1 day and measured after 2 hrs post [3H]FLT administration by scintillation counter analysis relative to control; assay type: functional; details: HCT-116, 24 h
In short: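 HCT116 xenograft mice (tumors 300–350 mm3, n = 5 per group) received oral vehicle or compound, with harvests on days 2, 3 and 6. Isoflurane-anesthetized mice were given [3H]FLT (15 nCi/g, i.p.) 2 h before killing. Tumor and liver were weighed, solubilized and scintillation-counted. SUV = C/(ID/W), and uptake is reported as the tumor-to-liver SUV ratio.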

HCT-116 [14] = assay: Antitumor activity against human HCT-116 cells xenografted in nude mouse assessed as reduction in STAT6 phosphorylation at Y641 residue at 15 to 150 mg/kg/day administered via pump for 18 hrs by Reverse-Phase protein array analysis; assay type: functional, organism-based; details: dose 15-150 mg/kg/day

T2 sequence (P05771 whole entry): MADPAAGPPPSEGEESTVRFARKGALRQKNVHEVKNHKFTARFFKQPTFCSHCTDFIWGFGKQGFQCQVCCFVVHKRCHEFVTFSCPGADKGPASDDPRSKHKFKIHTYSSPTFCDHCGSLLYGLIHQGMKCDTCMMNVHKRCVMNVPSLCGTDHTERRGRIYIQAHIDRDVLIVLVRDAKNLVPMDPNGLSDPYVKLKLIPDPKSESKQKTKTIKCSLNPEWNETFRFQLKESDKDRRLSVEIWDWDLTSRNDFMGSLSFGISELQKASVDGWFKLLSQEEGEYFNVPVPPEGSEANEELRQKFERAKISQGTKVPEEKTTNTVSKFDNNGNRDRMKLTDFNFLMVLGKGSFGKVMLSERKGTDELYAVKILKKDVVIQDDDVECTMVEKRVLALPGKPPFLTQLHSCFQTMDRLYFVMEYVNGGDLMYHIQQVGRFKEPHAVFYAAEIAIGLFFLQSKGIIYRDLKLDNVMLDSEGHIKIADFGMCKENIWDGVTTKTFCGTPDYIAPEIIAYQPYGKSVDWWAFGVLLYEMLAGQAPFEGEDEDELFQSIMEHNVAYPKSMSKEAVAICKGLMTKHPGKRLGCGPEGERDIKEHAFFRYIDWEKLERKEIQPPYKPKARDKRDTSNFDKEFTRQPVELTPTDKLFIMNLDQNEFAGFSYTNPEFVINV
Chain of Serine/threonine-protein kinase Chk2 (O96017 whole entry): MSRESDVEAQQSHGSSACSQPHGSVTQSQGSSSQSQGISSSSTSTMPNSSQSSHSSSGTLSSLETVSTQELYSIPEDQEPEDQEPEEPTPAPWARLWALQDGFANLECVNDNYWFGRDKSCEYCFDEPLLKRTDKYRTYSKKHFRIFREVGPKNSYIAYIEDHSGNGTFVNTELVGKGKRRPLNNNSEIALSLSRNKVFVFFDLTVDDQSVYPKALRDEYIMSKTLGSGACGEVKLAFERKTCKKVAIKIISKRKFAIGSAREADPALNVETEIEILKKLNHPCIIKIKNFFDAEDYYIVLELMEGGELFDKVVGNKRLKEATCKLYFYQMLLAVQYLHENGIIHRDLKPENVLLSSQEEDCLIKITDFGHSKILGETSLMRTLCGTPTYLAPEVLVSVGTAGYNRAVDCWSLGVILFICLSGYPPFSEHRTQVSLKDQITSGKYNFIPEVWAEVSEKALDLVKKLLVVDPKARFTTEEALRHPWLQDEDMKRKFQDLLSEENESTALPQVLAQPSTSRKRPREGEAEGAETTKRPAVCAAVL
Chain of Proto-oncogene tyrosine-protein kinase Src (P12931 2-536 limits assumed): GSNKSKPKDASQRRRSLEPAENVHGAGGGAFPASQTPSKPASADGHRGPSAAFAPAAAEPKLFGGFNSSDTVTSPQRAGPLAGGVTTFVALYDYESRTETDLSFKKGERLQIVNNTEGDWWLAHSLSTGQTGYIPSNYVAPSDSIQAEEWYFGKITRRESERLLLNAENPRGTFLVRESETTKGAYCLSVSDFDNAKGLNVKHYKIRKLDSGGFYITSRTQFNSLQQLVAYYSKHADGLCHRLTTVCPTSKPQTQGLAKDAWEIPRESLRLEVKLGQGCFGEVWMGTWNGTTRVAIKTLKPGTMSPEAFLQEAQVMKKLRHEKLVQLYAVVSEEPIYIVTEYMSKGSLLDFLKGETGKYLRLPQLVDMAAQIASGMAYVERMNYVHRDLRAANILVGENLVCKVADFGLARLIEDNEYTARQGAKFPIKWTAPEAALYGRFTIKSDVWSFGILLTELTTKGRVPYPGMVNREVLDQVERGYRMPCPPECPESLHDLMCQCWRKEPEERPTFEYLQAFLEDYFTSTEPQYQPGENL
Chain of Ribosomal protein S6 kinase alpha-1 (Q15418 whole entry): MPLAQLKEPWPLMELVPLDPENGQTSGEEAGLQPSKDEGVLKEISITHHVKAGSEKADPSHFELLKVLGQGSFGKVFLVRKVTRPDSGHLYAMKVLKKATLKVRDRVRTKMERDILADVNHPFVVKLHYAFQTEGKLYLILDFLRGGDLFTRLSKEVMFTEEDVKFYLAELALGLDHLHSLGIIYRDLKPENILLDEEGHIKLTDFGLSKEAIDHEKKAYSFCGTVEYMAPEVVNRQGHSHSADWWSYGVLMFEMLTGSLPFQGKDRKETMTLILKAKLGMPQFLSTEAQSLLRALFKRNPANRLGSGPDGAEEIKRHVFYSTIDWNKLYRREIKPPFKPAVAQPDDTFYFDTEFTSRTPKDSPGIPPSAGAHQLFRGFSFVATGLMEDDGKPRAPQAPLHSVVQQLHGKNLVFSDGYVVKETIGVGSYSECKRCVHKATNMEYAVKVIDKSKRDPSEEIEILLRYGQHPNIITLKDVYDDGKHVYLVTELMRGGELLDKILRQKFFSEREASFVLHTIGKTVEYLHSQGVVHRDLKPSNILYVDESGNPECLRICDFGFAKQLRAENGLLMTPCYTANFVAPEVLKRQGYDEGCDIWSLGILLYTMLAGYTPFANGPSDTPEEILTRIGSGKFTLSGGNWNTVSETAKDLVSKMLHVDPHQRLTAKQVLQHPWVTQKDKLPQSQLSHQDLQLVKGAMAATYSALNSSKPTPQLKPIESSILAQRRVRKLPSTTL
Chain of Serine/threonine-protein kinase N1 (Homo sapiens) (Q16512 2-942 limits assumed): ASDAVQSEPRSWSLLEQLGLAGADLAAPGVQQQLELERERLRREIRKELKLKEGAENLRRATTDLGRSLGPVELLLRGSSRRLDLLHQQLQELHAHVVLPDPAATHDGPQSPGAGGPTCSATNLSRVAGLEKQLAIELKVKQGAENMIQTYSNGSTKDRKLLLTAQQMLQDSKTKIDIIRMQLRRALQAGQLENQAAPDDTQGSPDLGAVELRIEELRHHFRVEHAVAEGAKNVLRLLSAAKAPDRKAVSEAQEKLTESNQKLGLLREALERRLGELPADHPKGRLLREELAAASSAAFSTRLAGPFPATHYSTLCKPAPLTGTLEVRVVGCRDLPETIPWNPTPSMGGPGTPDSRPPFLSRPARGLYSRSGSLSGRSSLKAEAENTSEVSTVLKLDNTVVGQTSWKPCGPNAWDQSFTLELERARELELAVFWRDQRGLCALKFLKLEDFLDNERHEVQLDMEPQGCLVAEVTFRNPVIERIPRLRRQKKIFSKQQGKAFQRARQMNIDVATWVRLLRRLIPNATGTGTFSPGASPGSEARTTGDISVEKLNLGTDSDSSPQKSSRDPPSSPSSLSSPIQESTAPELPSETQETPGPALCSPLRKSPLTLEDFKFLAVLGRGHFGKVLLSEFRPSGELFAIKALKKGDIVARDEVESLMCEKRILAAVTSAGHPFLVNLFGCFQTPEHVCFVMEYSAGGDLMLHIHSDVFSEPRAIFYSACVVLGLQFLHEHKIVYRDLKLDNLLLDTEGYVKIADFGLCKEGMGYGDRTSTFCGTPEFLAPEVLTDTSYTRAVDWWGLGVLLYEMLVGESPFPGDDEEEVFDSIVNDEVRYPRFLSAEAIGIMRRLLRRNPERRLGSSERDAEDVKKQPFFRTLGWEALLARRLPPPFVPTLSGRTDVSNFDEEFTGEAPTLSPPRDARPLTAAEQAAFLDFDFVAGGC

Question: For `Cc1nc(Nc2n[nH]c3c2CN(C(=O)N[C@H](CN(C)C)c2ccccc2)C3(C)C)c2sccc2n1` [PF-03758309], which IC50 (SW948) is on record?
Answer: 4.3 nM

Question: What about the IC50 (Caco-2) of the same compound?
Answer: 10000 nM

Question: And the IC50 (SW1990)?
Answer: 127 nM

Question: And the IC50 (Hs-578T)?
Answer: 0.37 nM

Question: And the IC50 (HCC1806)?
Answer: 1.2 nM

Question: And the IC50 (BT-474)?
Answer: 1.8 nM

Question: And the inhibition [1]?
Answer: 86%

Question: And the Ki [2]?
Answer: 5 nM

Question: What about the Ki [3] of the same compound?
Answer: 43 nM

Question: And the IC50 [4]?
Answer: 13 nM

Question: And the IC50 [5]?
Answer: 96 nM

Question: What about the IC50 [6] of the same compound?
Answer: 156 nM

Question: And the IC50 [7]?
Answer: 55 nM

Question: And the IC50 [8]?
Answer: 1390 nM

Question: What about the Activity (HCT-116 [9]) of the same compound?
Answer: Active

Question: What about the IC50 [10] of the same compound?
Answer: 24.2 nM

Question: And the Activity (HCT-116 [11])?
Answer: Active

Question: What about the inhibition in vivo at 7.5 mg/kg (M24met) of the same compound?
Answer: 49%

Question: What about the concentration at 216 h [12] of the same compound?
Answer: 37 ng/mL

Question: What about the inhibition in vivo at 25 mg/kg (HCT-116 [13]) of the same compound?
Answer: 33.8%

Question: And the Activity (HCT-116 [14])?
Answer: Active
